# According to publication PMC5159300 (Cell chemical biology, 2016):
# Like-named read-outs stand apart in the source and are kept apart here.
# Tests used:
# HepG2 cells = assay: Mammalian cell respiration toxicity; format: cell-based; settings: Homo sapiens, HepG2, read-out: IC50 toxicity to respiring HepG2 cells
# Outline: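 HepG2 cells were passaged in high-glucose DMEM, washed and resuspended in glucose-free DMEM with 10 mM galactose to force respiration, then seeded at 10,000 cells/well. After 72 hr with test compound, cellular ATP was measured by luminescent assay (reagent at 1:5 dilution) as a proxy for growth. IC50 was averaged from at least 2 independent experiments.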
# malarial cytochrome B = settings: ref Hughes et al., 1998; cited from earlier work
# human cytochrome bc1 [1] = biological target: T1, human cytochrome bc1 (Homo sapiens, UniProt P00156); assay: biochemical
# [2] = system: C. albicans wild-type (SC5314); assay: Emergence of fluconazole-resistant colonies on agar plates; format: cell-based, Candida albicans
# C. albicans SC5314 [3] = assay: Clonogenic survival in liquid culture; format: cell-based, Candida albicans; settings: for Effect on growth and viability as single agent: 32 mg/L fluconazole alone or 10 μM Inz-5 alone
# [4] = system: C. albicans CaCi-2 and rip1Δ/Δ; assay: Mouse systemic infection; format: in vivo, Balb/C mice; settings: low inoculum of CaCi-2 or rip1Δ/Δ; fluconazole 24 mg/kg IP for 3 days
# C. albicans CaCi-2 = format: cell-based, Candida albicans; settings: in the presence of fluconazole; SAR statement
# cytochrome bc1 [5] = biological target: cytochrome bc1 (Candida albicans, UniProt P0C8L0); assay: Cytochrome bc1 enzymatic activity in purified C. albicans mitochondria; format: biochemical; settings: for Extent of inhibition of C. albicans cytochrome bc1 activity: maximal effect
# Chain of cytochrome bc1 (Candida albicans, UniProt P0C8L0) (P0C8L0 whole entry): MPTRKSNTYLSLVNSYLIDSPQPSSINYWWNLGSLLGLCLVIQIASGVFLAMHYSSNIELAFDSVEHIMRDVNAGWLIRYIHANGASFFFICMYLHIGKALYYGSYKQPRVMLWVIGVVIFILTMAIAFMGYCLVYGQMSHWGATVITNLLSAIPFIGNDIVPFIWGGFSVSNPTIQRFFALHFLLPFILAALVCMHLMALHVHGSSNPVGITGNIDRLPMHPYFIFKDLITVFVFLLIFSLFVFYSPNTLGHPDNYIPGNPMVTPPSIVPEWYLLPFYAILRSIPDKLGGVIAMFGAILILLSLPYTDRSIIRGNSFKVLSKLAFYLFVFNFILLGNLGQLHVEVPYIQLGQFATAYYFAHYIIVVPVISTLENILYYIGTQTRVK
# Plasma stability = format: in vitro ADME, human
# [6] = Mouse liver microsome stability; format: in vitro ADME; settings: 15 minute incubation at 37 C
# C. albicans SC5314 [7] = assay: Diffusion halo assay on agar plates with various carbon sources; format: cell-based, Candida albicans; settings: 10 μg disc
# Outline: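 SC5314 cells were spread on agar plates with different carbon sources. These included 80% fetal bovine serum as nutrient source (~0.1-0.2% glucose), high (2%) glucose, galactose and non-fermentable sources. A filter disc carried 10 μg test compound in DMSO or DMSO alone. The zone of growth inhibition was scored.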
# C. albicans = assay: Co-culture of C. albicans with mouse bone-marrow-derived macrophages; format: cell-based, Candida albicans; settings: 5 μM
# Scedosporium prolificans = assay: Single-agent growth inhibition of Scedosporium prolificans; format: cell-based; settings: enhanced under respiratory growth conditions
# Aspgerillus terreus = assay: Single-agent growth inhibition of Aspgerillus terreus; format: cell-based; settings: enhanced under respiratory growth conditions
# Rhizopus oryzae = assay: Single-agent growth inhibition of Rhizopus oryzae; format: cell-based; settings: enhanced under respiratory growth conditions
# cytochrome bc1 [8] = biological target: cytochrome bc1 (Saccharomyces cerevisiae, UniProt P00163); assay: Cytochrome bc1 enzymatic activity in purified yeast mitochondria; format: biochemical; settings: read-out: IC50 cytochrome bc1 inhibition; S. cerevisiae mitochondria, wild type
# S. cerevisiae (BY4741) = format: cell-based
# C. albicans (SC5314) = assay: C. albicans growth in media with glucose or glycerol as carbon source; format: cell-based, Candida albicans
# Outline: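 Growth compared in synthetic medium of yeast nitrogen base with complete amino acid supplement, containing either 2% glucose or 2% glycerol as carbon source. Data pooled from two independent experiments.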
# Solubility limit = format: physicochemical
# human cytochrome bc1 [9] = biological target: T1, human cytochrome bc1; settings: human IC50 versus C. albicans homolog IC50
# [10] = media containing glycerol as the sole carbon source
smiles,measurement,setting,value
O=C1C(O)=C([C@H]2CC[C@H](c3ccc(Cl)cc3)CC2)C(=O)c2ccccc21 [atovaquone],IC50,HepG2 cells,12700 nM
same,Potency against the malarial cytochrome B,malarial cytochrome B,low nanomolar potency
same,IC50,human cytochrome bc1 [1],1800 nM
"OC(Cn1cncn1)(Cn1cncn1)c1ccc(F)cc1F [fluconazole, reference compound]",Rate of emergence of resistant colonies,[2]; 64 mg/L fluconazole alone,~ 0.5%
same,Effect on growth and viability as single agent,C. albicans SC5314 [3],slowed growth of the wild-type strain but did not cause a decrease in viability
same,Brain fungal burden,[4],eliminated brain colonization
Cn1nnc(Cn2nc(-c3ccccc3)c3ccccc32)n1 [Inz-34],Activity against Candida proliferation,C. albicans CaCi-2,retained activity
Cc1cccc2c(-c3cc(C(F)(F)F)ccc3F)nn(Cc3nnn(C)n3)c12 [Inz-5],Activity against Candida proliferation,C. albicans CaCi-2,sub-micromolar activity
same,Extent of inhibition of C. albicans cytochrome bc1 activity,cytochrome bc1 [5],complete inhibition
same,Plasma stability,Plasma stability; 3 hours of incubation in human serum,fully recovered
same,Compound remaining in mouse liver microsomes,[6],19.5%
same,Effect on colonies,[2]; 10 μM Inz-5 alone,"reduced colony size, but no reduction in the total number of colonies"
same,Effect on emergence of resistant colonies,[2]; 10 μM Inz-5 in combination with 64 mg/L fluconazole,completely abrogated the emergence of resistant colonies
same,Reduction of the number of viable colonies,C. albicans SC5314 [3]; 10 μM Inz-5 in combination with 32 mg/L fluconazole,97%
same,Effect on growth and viability as single agent,C. albicans SC5314 [3],partially slowed growth
same,Growth inhibition in halo assay,C. albicans SC5314 [7]; 80% fetal bovine serum as the nutrient source,slight growth inhibition
same,Growth inhibition in halo assay,"C. albicans SC5314 [7]; amino acids, lactate, or acetate as the carbon source",potent and profound growth inhibition
same,Growth inhibition in halo assay,C. albicans SC5314 [7]; galactose,moderate growth inhibition
same,Growth inhibition in halo assay,C. albicans SC5314 [7]; high glucose,very little growth inhibition
same,Fungal growth in the presence of macrophages,C. albicans; 14-hour co-culture,sharply curtailed fungal growth
same,Escape of C. albicans from macrophages,C. albicans; 2 hours,remained trapped in the phagosome
same,Growth inhibition as a single agent,Scedosporium prolificans,promising growth inhibition
same,Growth inhibition as a single agent,Aspgerillus terreus,promising growth inhibition
same,Growth inhibition as a single agent,Rhizopus oryzae,promising growth inhibition
COC(=O)Cn1nc(-c2ccccc2)c2ccccc21 [Inz-1],IC50,cytochrome bc1 [8],2500 nM
same,Extent of inhibition of C. albicans cytochrome bc1 activity,cytochrome bc1 [5],significant residual activity
same,Resistance conferred by L275S mutation,S. cerevisiae (BY4741); cytochrome B L275S mutant,confer resistance
same,Resistance conferred by P270L mutation,S. cerevisiae (BY4741); cytochrome B P270L mutant,confer resistance
same,Growth inhibition,S. cerevisiae (BY4741); glucose media,only mildly slowing growth
same,Growth inhibition,S. cerevisiae (BY4741); [10],potently inhibited growth
same,Resistance conferred by G143A mutation,"S. cerevisiae (BY4741); yeast cytochrome B G143A mutant, respiratory growth",strong resistance
same,Growth inhibition,C. albicans (SC5314); glucose media,only mildly slowing growth
same,Growth inhibition,C. albicans (SC5314); [10],potently inhibited growth
same,Plasma stability,Plasma stability; incubation of 1 hour at 37 C in human plasma,fully degraded
same,Compound remaining in mouse liver microsomes,[6],< 1%
same,Solubility limit,Solubility limit,32 µM
same,Fold higher IC50 for human than for C. albicans cytochrome bc1,human cytochrome bc1 [9],5.6 fold
c1ccc(-c2nn(Cc3cnccn3)c3ccccc23)cc1 [Inz-37],Activity against Candida proliferation,C. albicans CaCi-2,retained activity
COC(=O)Cn1nc(-c2cc(C(F)(F)F)ccc2F)c2ccccc21 [Inz-2],Potency against the fungal enzyme,cytochrome bc1 [5]; compared with Inz-1,significant enhancement of potency
COC(=O)Cn1nc(-c2ccccc2)c2cccc(C)c21 [Inz-3],Activity against Candida proliferation,C. albicans CaCi-2,beneficial to both the activity and the selectivity
